PAX8 reporter: PAX8 transcriptional activity inhibition; RMG-I TPO-luciferase reporter, SteadyGlo, 24 h; inhibition, % at 12.6 µM; hit rate 1.2% among 360,000; AID 652154;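 active = mean replicate inhibition at least 60% with every replicate also reaching 60%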;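 note: luciferase light reporting Pax8 driven TPO promoter activity; plate controls were median of neutral control wells for no effect and mitoxantrone controls for full effect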
LMP1 NFkB inh: inhibitors of Epstein-Barr LMP1-induced NF-kappaB reporter; LMP1-induced NF-kappaB luciferase reporter cells, luminescence; inhibition, % at 12.5 µM; hit rate 0.69% among 350,000; AID 504558; in the data active = inhibition above about 41%;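 note: 0% = neutral control wells and 100% = reference inhibitor control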
FN deposition inh: fibronectin deposition inhibition. AH1F fibroblasts, Alexa488-fibronectin deposition fluorescence, overnight. inhibition, % at 12.6 µM. hit rate 0.086% among 350,000. AID 743247;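 active = mean inhibition across replicates of 30% or more, regardless of how many single replicates reach that level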;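 note: positive control wells lacked labelled fibronectin entirely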
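material = AH1F fibroblast monolayer depositing Alexa488-labelled fibronectin into matrix | amount = 10000 AH1F cells/well | buffer or medium = DMEM plus 2% serum, read in PBS | incubation = 1 h cell adhesion before compound, then overnight fibronectin incubation | detection = fluorescence at 485 nm excitation, 525 nm emission | evaluation = percent inhibition as loss of matrix-bound fibronectin fluorescence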
Shn3 inh set2: inhibitors of Schnurri-3 3'UTR reporter in osteoblasts; Clone20 osteoblast Shn3 3'UTR firefly luciferase, 24 h; inhibition, % at 12.5 µM; hit rate 0.52% among 360,000;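 active = mean inhibition of at least 75% with every replicate also reaching 75%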;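 note: 0% = median of neutral control wells and 100% = pilot-screen positive control compound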
EWS-Fli block: blocks EWS/Fli oncoprotein-driven transcription | hit rate 0.67% among 350,000 | A673 NR0B1-luciferase reporter, viability-normalised | inhibition, % at 12.6 µM | AID 651661;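 active = mean inhibition of at least 50% after viability correction, with every replicate also passing that limit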;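 note: firefly luciferase signal divided by Alamar Blue viability fluorescence both relative to DMSO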
aSyn 5UTR inh: 5' untranslated region of α-synuclein, MLPCN primary screen. hit rate 0.82% among 300,000. alpha-synuclein 5'UTR reporter, inhibitor activity. inhibition, % (tested at 7.5 µM). AID 1813; in the data active = inhibition above about 60%;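 note: H4 neuroglioblastoma cells stably carrying SNCA 5'UTR luciferase fusion; 0% = DMSO wells and 100% = positive control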
* marks the source's active call; other numbers are inactive results; ? = inconclusive; / = no result shown. This is a sample that favours compounds with a hit; in the whole collection about 2.1% have one here.

SMILES | PAX8 reporter | LMP1 NFkB inh | FN deposition inh | Shn3 inh set2 | EWS-Fli block | aSyn 5UTR inh
O=C1C=C(N2CCCCC2)c2ccccc2C1=O | 87* | / | 0 | 46 | -2 | 122*
Cc1ccc(NC(=O)/C=C/c2ccc([N+](=O)[O-])s2)c(C)c1 | 98* | 84* | 0 | 94* | 71* | -93
CN(c1ccccc1)c1nc(-n2ccnc2)nc(-n2ccnc2)n1 | / | -14 | 44* | 14 | / | 43
CCCN(C)C[C@@H]1OCc2cnnn2CCCC(=O)N([C@@H](C)CO)C[C@H]1C | -12 | / | 5 | / | -1 | /
Oc1cccc2ccc(Nc3ccccn3)nc12 | / | 75* | 10 | 79 | / | 98*
Cc1cccc[n+]1CC(=O)/C=C1\N(C)c2ccccc2C1(C)C | 40 | 18 | / | 68 | 75* | -14
O=C(Nc1cccc(F)c1)N1C[C@@H]2N[C@H](C1)C2c1ccc(-c2cncnc2)cc1 (stereo partly specified) | 9 | / | -18 | / | 23 | /
Cc1nnc(N/N=C/c2ccccc2F)n1N | 20 | -1 | 5 | -12 | 2 | -25
CN1c2ccc(-c3ccc(C#N)cc3)cc2[C@@H]2[C@@H](CCN2C(=O)NC2CCCCC2)[C@@H]1CO | 88* | / | 2 | / | 1 | /
CCN(CC(=O)Nc1c(F)cccc1F)C(=O)c1cc(S(=O)(=O)N2CCOCC2)ccc1N1CCCC1 | 72* | 6 | 0 | 5 | 0 | 40
CCN1C(=O)CC2CCCC1C2 (stereo unspecified) | 7 | -2 | / | 95* | -18 | /
COc1ccc(S(=O)(=O)Nc2ccc3c(c2)C(=O)N([C@@H](C)CO)C[C@H](C)[C@@H](CN(C)Cc2ccc(Cl)c(Cl)c2)OCCCC[C@@H](C)O3)cc1 | 71* | / | / | / | 49 | /
C[C@H]1CCCCO[C@H](CN(C)C(=O)Nc2cccc3ccccc23)[C@@H](C)CN([C@@H](C)CO)C(=O)c2cc(NC(=O)NC3CCCCC3)ccc2O1 | 67* | / | 11 | / | 17 | /
CN1[C@@H]2c3ccc(-c4ccccc4)c(=O)n3C[C@@H]2[C@@H](CO)[C@@H]1C(=O)N1CCc2ccccc2C1 | 68* | / | / | / | 5 | /
C[C@@H]1CN([C@H](C)CO)C(=O)c2cc(NS(=O)(=O)c3ccc(Cl)cc3)ccc2O[C@@H](C)CCCCO[C@H]1CN(C)C(=O)Nc1ccccc1 | 41 | / | -4 | / | -2 | /
CCC(=O)N1CC[C@@H]2[C@H]1c1cc(C#Cc3cccc(OC)c3)ccc1N[C@@H]2CO | -7 | / | -11 | / | -9 | /
Cc1cc[n+](CC[n+]2ccc(C)cc2)cc1 | 4 | 8 | -2 | 5 | -22 | -10
COCC(=O)N(C)c1nnc(-c2ccccn2)s1 | / | 50* | / | -21 | / | -30
CCCCCCc1cc2cc(C(=O)Nc3cccc(OC)c3)c(=O)oc2cc1O | -12 | 5 | 1 | 1 | / | 63*
C[C@@H]1CCCCO[C@H](CN(C)CC2CCCCC2)[C@@H](C)CN([C@H](C)CO)C(=O)c2cc(NC(=O)Nc3cccc4ccccc34)ccc2O1 | 6 | / | / | / | 12 | /
Cc1cc([N+](=O)[O-])ccc1NC(=O)/C=C/c1cccs1 | -159 | -11 | 3 | -39 | / | -158
COc1ccccc1C1CC(=O)Nc2cc3c(cc21)OCCO3 (stereo unspecified) | / | 10 | / | 58 | 40 | 47
C[C@@H]1CCCCO[C@H](CN(C)C(=O)NC2CCCCC2)[C@H](C)CN([C@H](C)CO)C(=O)c2cc(NC(=O)NC3CCCCC3)ccc2O1 | 36 | / | -5 | / | 0 | /
CC(C)NC(=O)Nc1cccc2c1O[C@H](CN(C)C(=O)OC(C)(C)C)[C@H](C)CN(C)C2=O | / | / | -9 | / | / | /
c1ccc(COc2ccc(OCCCN3CCCC3)cc2)cc1 | 67* | 1 | -5 | -18 | -11 | ?
C[C@H]1CN([C@@H](C)CO)C(=O)Cc2cc(NC(=O)Cc3cn(C)c4ccccc34)ccc2O[C@H]1CN(C)Cc1ccc(Oc2ccccc2)cc1 | 22 | / | / | / | 8 | /
O=C(c1cccnc1)N1C[C@H]2[C@@H](c3ccccc31)[C@H](CO)N2CC1CCCC1 | 8 | / | 32* | / | -6 | /
O=C1N[C@@H](Cc2ccccc2)C(=O)N1CCN1CCOCC1 | / | -2 | 3 | -20 | / | 0
CCCNC(=O)[C@@H]1[C@@H](CO)[C@@H]2Cn3c(ccc(-c4ccccc4F)c3=O)[C@@H]2N1C(=O)CC | 1 | / | / | / | -2 | /

Screens (PubChem BioAssay)
